From publication PMC11303814 (Nature Communications, 2024) come the findings set out here.

What all share (format): cell-based
For experiment [1], the target named is T1, rP2X7-Q143A (Rattus norvegicus, UniProt Q64663, Q143A).
T1 sequence (Q64663 1-595 Q143A): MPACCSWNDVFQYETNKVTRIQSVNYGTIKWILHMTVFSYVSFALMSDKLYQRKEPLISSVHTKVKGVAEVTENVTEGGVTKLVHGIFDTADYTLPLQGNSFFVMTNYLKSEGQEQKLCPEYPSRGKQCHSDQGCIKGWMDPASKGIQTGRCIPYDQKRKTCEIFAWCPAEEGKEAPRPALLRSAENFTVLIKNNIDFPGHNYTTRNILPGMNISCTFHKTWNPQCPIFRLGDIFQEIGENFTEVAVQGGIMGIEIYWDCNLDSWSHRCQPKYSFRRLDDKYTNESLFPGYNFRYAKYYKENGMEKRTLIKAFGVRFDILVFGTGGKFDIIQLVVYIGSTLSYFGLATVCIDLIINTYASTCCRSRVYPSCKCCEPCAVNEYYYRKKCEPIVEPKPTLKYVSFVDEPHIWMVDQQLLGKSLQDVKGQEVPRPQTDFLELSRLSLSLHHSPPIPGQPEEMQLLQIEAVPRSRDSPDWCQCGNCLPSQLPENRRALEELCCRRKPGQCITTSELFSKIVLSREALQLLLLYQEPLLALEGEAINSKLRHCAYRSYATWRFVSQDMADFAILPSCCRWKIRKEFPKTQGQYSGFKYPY
Put plainly: TEVC deactivation time. As to conditions: after 100 μM ATP or 10 μM BzATP. The essentials:
(§1)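 Xenopus oocytes injected with 50 nL of 10 ng/µL mutant rP2X7 mRNA, expressed ~20 h, clamped in pH 7.4 HEPES buffer with 0.1 mM flufenamic acid and EDTA. Currents were evoked by 100 µM ATP or 10 µM BzATP. τ is the time for current to return to 63% of baseline after agonist removal, from a one- or two-phase decay fit. Done in triplicate over first to third applications per oocyte; mean ± SD.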

The next experiment deals with T2, rP2X7-I214A (Rattus norvegicus, UniProt Q64663, I214A).
T2 sequence (Q64663 1-595 I214A): T1 sequence (Q64663 1-595 Q143A) with A143Q, I214A
Put plainly: TEVC dose response. As to conditions: read-out: EC50 (apparent affinity), mean ± SD, triplicate. The essentials:
(§2)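 TEVC was run on Xenopus oocytes ~20 h after injection of wild-type or mutant rP2X7 mRNA, in pH 7.4 HEPES buffer with 0.1 mM flufenamic acid. Receptors were facilitated at 100 µM before recording. Dilution series: ATP 1.5 mM–2 µM (7 points), BzATP 300–0.14 µM (8 points). Responses were normalized to the largest concentration, fitted by nonlinear regression for EC50, and averaged across triplicates (mean ± SD).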

In another experiment the target is T3, rP2X7 K127A (Rattus norvegicus, UniProt Q64663, K127A).
T3 sequence (Q64663 1-595 K127A): T1 sequence (Q64663 1-595 Q143A) with K127A, A143Q
The experiment is described as follows: TEVC deactivation time. As to conditions: after 100 μM ATP or 10 μM BzATP. The essentials: as §1

For another experiment, the target named is T4, rP2X7-R125A/Q143A/I214A (Rattus norvegicus, UniProt Q64663, I214A/Q143A/R125A).
T4 sequence (Q64663 1-595 R125A/Q143A/I214A): T1 sequence (Q64663 1-595 Q143A) with R125A, I214A
The experiment is described as follows: TEVC dose response. As to conditions: read-out: EC50 (apparent affinity), mean ± SD, triplicate.

Experiment [2] deals with T1, rP2X7-Q143A. The experiment is described as follows: TEVC dose response. Conditions: read-out: EC50 (apparent affinity), mean ± SD, triplicate. In outline:
as §2

Positions count from the first letter of the chain named.

Take BzATP: the figures for the “deactivation lifetime τ” value at rP2X7-Q143A [1] and at rP2X7 K127A were 7.1 ± 0.6 s and 21 ± 6.2 s, respectively. The EC50 (as a rule, the midpoint of the concentration-response curve) stood at 2.5 ± 0.8 µM on rP2X7-I214A, 198 ± 60 µM on rP2X7-R125A/Q143A/I214A and 8.5 ± 3.2 µM at rP2X7-Q143A [2].
In the case of `Nc1ncnc2c1ncn2[C@@H]1O[C@H](COP(=O)(O)OP(=O)(O)OP(=O)(O)O)[C@@H](O)[C@H]1O` [ATP], the “deactivation lifetime τ” value on rP2X7-Q143A [1] worked out at 1.2 ± 0.1 s; at rP2X7 K127A it was 2.3 ± 0.7 s. Moreover, the EC50 came out at 68 ± 11 µM at rP2X7-I214A, 203 ± 12 µM at rP2X7-R125A/Q143A/I214A and 113 ± 30 µM on rP2X7-Q143A [2].
